From ChEMBL document CHEMBL3580589, “Discovery of Quinazoline-Based Fluorescent Probes to α1-Adrenergic Receptors” (ACS Med Chem Lett, 2015) come the findings set out here.

pIC50, pKi: −log10 of the molar value. Active and inactive are the calls of the source. The calls are words filed in the database; no cut-off is given here. Some results are limits rather than exact numbers.

A short description of data set [1]: Cytotoxicity against HEK293A cells transfected with alpha-1D adrenergic receptor assessed as cell viability by sulforhodamine B assay. Type of data set: cell-based. The following applies: Homo sapiens, HEK293-A. An outline of the steps: (§1)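 Standard sulforhodamine B colorimetric assay in HEK293A cells stably transfected with α1A-AR or α1D-AR.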
For orientation: The SRB assay estimates cell density from bound dye.

Data set [2] can be described thus: Cytotoxicity against HEK293A cells transfected with alpha-1A adrenergic receptor assessed as cell viability by sulforhodamine B assay. The class given is cell-based. The following applies: Homo sapiens, HEK293-A. An outline of the steps: as §1
For data set [3], the target named is T1, Alpha-1D adrenergic receptor (Homo sapiens, UniProt P25100).
T1 sequence (P25100 whole entry): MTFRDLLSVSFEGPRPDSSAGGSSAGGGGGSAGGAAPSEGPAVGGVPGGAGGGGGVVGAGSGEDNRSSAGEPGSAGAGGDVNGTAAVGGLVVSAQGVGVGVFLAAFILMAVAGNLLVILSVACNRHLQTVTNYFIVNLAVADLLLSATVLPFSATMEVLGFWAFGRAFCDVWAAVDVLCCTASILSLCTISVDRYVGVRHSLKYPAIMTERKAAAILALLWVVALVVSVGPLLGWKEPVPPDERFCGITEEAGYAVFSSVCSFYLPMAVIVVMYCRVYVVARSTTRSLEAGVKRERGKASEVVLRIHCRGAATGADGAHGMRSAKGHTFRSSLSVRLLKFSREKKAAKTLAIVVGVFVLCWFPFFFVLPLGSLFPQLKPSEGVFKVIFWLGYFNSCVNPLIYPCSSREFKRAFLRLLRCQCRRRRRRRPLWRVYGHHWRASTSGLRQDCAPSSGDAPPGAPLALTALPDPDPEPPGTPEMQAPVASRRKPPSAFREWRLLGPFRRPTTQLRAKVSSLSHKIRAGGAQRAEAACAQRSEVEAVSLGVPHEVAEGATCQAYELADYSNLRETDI
The data set can be described thus: Displacement of [3H]-Prazosin from human alpha-1D adrenergic receptor transfected in CHO cell membranes after 2 hrs by microplate scintillation counting analysis. The essentials:
(§2)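 Radioligand competition binding used [3H]prazosin on membranes from CHO cells transfected with human cloned α1A-, α1B- or α1D-adrenoceptors.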
Background: Displacement assays read how much labelled ligand stays bound in the presence of the test substance.

Data set [4] deals with T2, Adrenergic receptor alpha-1 (Homo sapiens) (UniProt P35348+P25100+P35368). The data set can be described thus: Binding affinity to alpha-1 adrenergic receptor in human PC3 cells at 1 uM measured 30 mins post wash out by fluorescence assay. Type of data set: cell-based. The following applies: PC-3. The essentials: (§3)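 PC-3 or HepG2 cells were incubated with the probe at 1 μM for 30 min at 37 °C, then washed immediately. Labelling was imaged by fluorescence microscopy, with background adjusted.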

Data set [5] deals with T3, Alpha-1A adrenergic receptor (Homo sapiens) (UniProt P35348).
T3 sequence (whole entry): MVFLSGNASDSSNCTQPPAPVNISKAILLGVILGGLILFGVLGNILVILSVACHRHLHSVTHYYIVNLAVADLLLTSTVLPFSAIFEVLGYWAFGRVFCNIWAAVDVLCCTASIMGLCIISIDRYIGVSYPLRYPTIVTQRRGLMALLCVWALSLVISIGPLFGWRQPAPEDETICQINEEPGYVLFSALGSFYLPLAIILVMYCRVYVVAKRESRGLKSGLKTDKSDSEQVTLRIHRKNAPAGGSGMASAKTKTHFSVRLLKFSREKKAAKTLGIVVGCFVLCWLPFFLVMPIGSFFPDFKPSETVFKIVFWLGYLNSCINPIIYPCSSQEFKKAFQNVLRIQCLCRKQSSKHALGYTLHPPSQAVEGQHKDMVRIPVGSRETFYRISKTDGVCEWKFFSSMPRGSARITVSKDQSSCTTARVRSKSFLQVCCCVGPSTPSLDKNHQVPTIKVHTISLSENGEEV
The data set can be described thus: Binding affinity to alpha-1A adrenergic receptor (unknown origin) transfected in HEK293A cells at 50 nM after 5 mins by DiD dye-based confocal microscopic analysis in presence of alpha1 adrenergic receptor antagonist tamsulosin. Type of data set: cell-based. The note with it: HEK293-A. The essentials:
(§4)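 Transfected HEK293A cells expressing α1A-AR or α1D-AR were incubated with the probe, DiD and tamsulosin as competing α1-AR antagonist for 5 min at 37 °C. Fluorescence labelling was imaged by confocal microscopy.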

In data set [6] the target is T2, Adrenergic receptor alpha-1 (Homo sapiens). The data set can be described thus: Binding affinity to alpha-1 adrenergic receptor in human PC3 cells at 1 uM measured 30 mins post wash out by fluorescence assay in presence of doxazosin. The class given is cell-based. The following applies: PC-3. An outline of the steps:
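PC-3 cells were co-incubated with the probe at 1 μM and doxazosin at 10 μM for 30 min at 37 °C, then washed immediately. Displacement of labelling was imaged by fluorescence microscopy.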

The target of data set [7] is T4, Alpha-1B adrenergic receptor (Homo sapiens, UniProt P35368).
T4 sequence (P35368 whole entry): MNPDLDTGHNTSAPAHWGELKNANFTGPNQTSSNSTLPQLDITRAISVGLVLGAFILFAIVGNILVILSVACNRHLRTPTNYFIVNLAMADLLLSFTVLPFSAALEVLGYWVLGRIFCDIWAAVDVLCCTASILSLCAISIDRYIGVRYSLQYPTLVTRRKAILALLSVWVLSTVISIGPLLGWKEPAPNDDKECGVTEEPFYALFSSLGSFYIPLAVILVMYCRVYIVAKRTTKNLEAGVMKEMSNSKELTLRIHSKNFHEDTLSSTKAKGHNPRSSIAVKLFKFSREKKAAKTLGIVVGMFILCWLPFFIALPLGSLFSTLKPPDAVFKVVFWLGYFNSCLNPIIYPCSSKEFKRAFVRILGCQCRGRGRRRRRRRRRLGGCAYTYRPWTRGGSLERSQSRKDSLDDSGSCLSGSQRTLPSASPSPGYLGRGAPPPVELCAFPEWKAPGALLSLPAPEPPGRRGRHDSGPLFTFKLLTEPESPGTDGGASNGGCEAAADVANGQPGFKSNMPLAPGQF
Nature of the data set: Displacement of [3H]-Prazosin from human alpha-1B adrenergic receptor transfected in CHO cell membranes after 2 hrs by microplate scintillation counting analysis. The essentials: as §2

Data set [8] has as its target T5, Alpha-1D adrenergic receptor (Homo sapiens) (UniProt P25100).
T5 sequence (whole entry): T1 sequence (P25100 whole entry)
Nature of the data set: Binding affinity to alpha-1D adrenergic receptor (unknown origin) transfected in HEK293A cells at 50 nM after 5 mins by DiD dye-based confocal microscopic analysis in presence of alpha1 adrenergic receptor antagonist tamsulosin. The class given is cell-based. The note with it: HEK293-A. The essentials: as §4

Data set [9] has as its target T5, Alpha-1D adrenergic receptor (Homo sapiens). The data set can be described thus: Binding affinity to alpha-1D adrenergic receptor (unknown origin) transfected in HEK293A cells at 50 nM after 5 mins by DiD dye-based confocal microscopic analysis. The note with it: HEK293-A. The class given is cell-based. An outline of the steps:
(§5)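 α1A-AR- or α1D-AR-transfected HEK293A cells, or untransfected HEK293A cells as the receptor-free control, were incubated with the probe plus DiD (red, colocalization) for 5 min at 37 °C. Probe signal was compared with the DiD-stained surface for subcellular localization by fluorescence microscopy.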

Data set [10] addresses T3, Alpha-1A adrenergic receptor (Homo sapiens). The data set can be described thus: Binding affinity to alpha-1A adrenergic receptor (unknown origin) transfected in HEK293A cells at 50 nM after 5 mins by DiD dye-based confocal microscopic analysis. The class given is cell-based. The following applies: HEK293-A. An outline of the steps:
as §5

For another data set, the system named is HepG2. Nature of the data set: Drug uptake in human HepG2 cells expressing low level of alpha-1 adrenergic receptor at 1 uM measured 30 mins post wash out by fluorescence assay. Type of data set: ADME, cell-based. The following applies: hepg2, 0.5 h. The essentials:
as §3

The target in data set [11] is T6, Alpha-1A adrenergic receptor (Homo sapiens, UniProt P35348).
T6 sequence (P35348 whole entry): T3 sequence (whole entry)
The data set can be described thus: Displacement of [3H]-Prazosin from human alpha-1A adrenergic receptor transfected in CHO cell membranes after 2 hrs by microplate scintillation counting analysis. The essentials: as §2

Data set [12] can be described thus: Drug uptake in HEK293A cells at 50 nM after 5 mins by DiD dye-based confocal microscopic analysis. The class given is ADME, cell-based. The note with it: human, hek293-a, 0.05 µM. An outline of the steps: as §5
The nature of data set [13]: Drug uptake in HEK293A cells at 20 nM after 5 mins by DiD dye-based confocal microscopic analysis. The class given is ADME, cell-based. The note with it: human, hek293-a, 0.02 µM. The essentials: as §5
Data set [14] concerns the target T3, Alpha-1A adrenergic receptor (Homo sapiens). Nature of the data set: Binding affinity to alpha-1A adrenergic receptor (unknown origin) transfected in HEK293A cells at 20 nM after 5 mins by DiD dye-based confocal microscopic analysis. The class given is cell-based. The following applies: HEK293-A. An outline of the steps:
as §5

Data set [15] shares this target. The data set can be described thus: Binding affinity to alpha-1A adrenergic receptor (unknown origin) transfected in HEK293A cells at 20 nM after 5 mins by DiD dye-based confocal microscopic analysis in presence of alpha1 adrenergic receptor antagonist tamsulosin. Type of data set: cell-based. The following applies: HEK293-A. An outline of the steps: as §4

As to `COc1cc2nc(N3CCN(C(=O)C4COc5ccccc5O4)CC3)nc(N)c2cc1OC` (centres undefined) [DOXAZOSIN], the pIC50 – broadly, the negative decadic logarithm of the IC50, by convention in mol/L – was 4.66 in [1] and 4.72 in data set [2].
Regarding `COc1cc2nc(N3CCN(C(=S)Nc4ccc(-c5c6ccc(=O)cc-6oc6cc(O)ccc56)c(C(=O)O)c4)CC3)nc(N)c2cc1OC`, the pIC50 is 7.47 in [3]; 7.79 in data set [7]; below 4.00 in data set [1]; below 4.00 in data set [2]; 8.06 in [11]. Further, the values for the pKi in data set [3], in [7] and in data set [11] were 7.68, 8.14 and 8.33, respectively. The result in data set [4], in [9] and in data set [10] was Active. For the same compound, the outcome in [5], in [6] and in data set [8] was inactive. The Drug uptake entry (with HepG2; in data set [12]) was “Active” each time.
Turning to `CCN(CC)c1ccc2cc(-n3cc(CN4CCN(c5nc(N)c6cc(OC)c(OC)cc6n5)CC4)nn3)c(=O)oc2c1`, in data set [13], the Drug uptake entry is listed as “Active”. Moreover, the pIC50 is 7.34 in [3]; 7.28 in data set [7]; 4.77 in data set [1]; 4.59 in [2]; 7.28 in [11]. Moreover, the pKi (usually the negative decadic logarithm of the Ki, by convention in mol/L) in [3] was 7.56; in [7], 7.52; in [11] it was 7.52. The result in [14] was Active. In addition, the outcome in data set [15] was inactive.
